Test results published in ChEMBL document CHEMBL4229352, “Synthesis, antileishmanial activity and mechanism of action studies of novel β-carboline-1,3,5-triazine hybrids” (Eur J Med Chem, 2018).
The source made the active and inactive calls. No cut-off for these calls is given here.

Key:
[1] = test system: Leishmania amazonensis; experiment: Antileishmanial activity against promastigote forms of Leishmania amazonensis after 72 hrs by XTT/PMS dye based spectrophotometric analysis; assay type: functional, organism-based
Outline: (§1)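 Log-phase parasites (promastigotes 48 h, axenic amastigotes 72 h) plated at the printed density with increasing compound concentrations; 72 h at 25 °C (promastigotes) or 32 °C (axenic amastigotes). XTT/PMS (0.5 and 0.3 mg/mL) added in the dark, absorbance at 450 nm after 4 h; IC50 versus negative control by regression. Mean ± SD of at least three independent experiments.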

[2] = test system: Leishmania amazonensis; experiment: Antileishmanial activity against axenic amastigote forms of Leishmania amazonensis MHOM/BR/75/Josefa after 72 hrs by haemocytometry; assay type: functional, organism-based
[3] = test system: Leishmania amazonensis; experiment: Antileishmanial activity against promastigote forms of Leishmania amazonensis MHOM/BR/75/Josefa after 72 hrs by haemocytometry; assay type: functional, organism-based
[4] = Cytotoxicity against mouse J774A1 cells assessed as reduction in cell viability after 48 hrs by MTT assay; assay type: cell-based, J774.A1
Outline: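 J774-A1 macrophages in RPMI 1640 with 10% FBS, plated and left 24 h at 37 °C, 5% CO2. Supernatant then replaced by increasing compound concentrations for 48 h. After a PBS wash, MTT (2 mg/mL) was added for 4 h at 25 °C in the dark, formazan dissolved in DMSO, absorbance read at 570 nm. CC50 by regression versus negative control; at least three experiments.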

[5] = Selectivity index, ratio of CC50 for mouse J774A1 cells to IC50 for axenic amastigote forms of Leishmania amazonensis; assay type: toxicity; settings: read-out: Ratio CC50/IC50
Outline: (§2)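 Selectivity index calculated as CC50 in J774-A1 macrophages (48 h MTT) divided by IC50 for L. amazonensis promastigotes or axenic amastigotes (72 h XTT/PMS).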

[6] = Selectivity index, ratio of CC50 for mouse J774A1 cells to IC50 for promastigote forms of Leishmania amazonensis; assay type: toxicity; settings: read-out: Ratio CC50/IC50; outline: as §2
[7] = test system: Leishmania amazonensis; experiment: Antileishmanial activity against axenic amastigote forms of Leishmania amazonensis after 72 hrs by XTT/PMS dye based spectrophotometric analysis; assay type: functional, organism-based; outline: as §1
[8] = test system: Leishmania amazonensis; experiment: Induction of ROS generation in promastigote forms of Leishmania amazonensis at IC50 after 24 hrs by H2DCFDA staining based spectrofluorometric analysis relative to control; assay type: functional
[9] = test system: Leishmania amazonensis; experiment: Induction of ultrastructural alteration in promastigote forms of Leishmania amazonensis assessed as alteration in plasma membrane at 6.2 uM after 48 hrs by transmission electron microscopic analysis; assay type: functional, organism-based
Outline: (§3)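 Promastigotes (1 x 10^6/mL) exposed to 6.2 μM for 24, 48 or 72 h at 25 °C alongside untreated controls. Fixed in 2.5% glutaraldehyde in 0.1 M cacodylate buffer. For TEM, post-fixed 1 h in 1% OsO4 with 0.8% potassium ferrocyanide in cacodylate buffer. For SEM, samples were gold-coated before viewing.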

[10] = test system: Leishmania amazonensis; experiment: Induction of morphological alteration in promastigote forms of Leishmania amazonensis assessed as cell rounding at 6.2 uM after 24 to 72 hrs by scanning electron microscopic analysis; assay type: functional, organism-based; outline: as §3
[11] = test system: Leishmania amazonensis; experiment: Induction of ultrastructural alteration in promastigote forms of Leishmania amazonensis assessed as formation of storage-lipid bodies at 6.2 uM after 48 hrs by transmission electron microscopic analysis; assay type: functional, organism-based; outline: as §3
[12] = test system: Leishmania amazonensis; experiment: Induction of ultrastructural alteration in promastigote forms of Leishmania amazonensis assessed as alteration in flagellar pocket with vacuoles at 6.2 uM after 72 hrs by transmission electron microscopic analysis; assay type: functional, organism-based; outline: as §3
[13] = test system: Leishmania amazonensis; experiment: Induction of ultrastructural alteration in promastigote forms of Leishmania amazonensis assessed as ultrastructural alteration in plasma membrane at 6.2 uM after 24 hrs by transmission electron microscopic analysis; assay type: functional, organism-based; outline: as §3
[14] = test system: Leishmania amazonensis; experiment: Induction of ROS generation in promastigote forms of Leishmania amazonensis at IC90 after 24 hrs by H2DCFDA staining based spectrofluorometric analysis relative to control; assay type: functional
[15] = test system: Leishmania amazonensis; experiment: Induction of lipid body storage in promastigote forms of Leishmania amazonensis at IC50 after 24 hrs by nile red staining based fluorescence assay relative to control; assay type: functional
[16] = test system: Leishmania amazonensis; experiment: Induction of ultrastructural alteration in promastigote forms of Leishmania amazonensis assessed as ultrastructural alteration in mitochondrial membrane at 6.2 uM after 24 hrs by transmission electron microscopic analysis; assay type: functional, organism-based; outline: as §3
[17] = test system: Leishmania amazonensis; experiment: Induction of ultrastructural alteration in promastigote forms of Leishmania amazonensis assessed as formation of mitochondrial swelling at 6.2 uM after 48 hrs by transmission electron microscopic analysis; assay type: functional, organism-based; outline: as §3
[18] = test system: Leishmania amazonensis; experiment: Induction of morphological alteration in promastigote forms of Leishmania amazonensis assessed as reduction in cell volume at 6.2 uM after 24 to 72 hrs by scanning electron microscopic analysis; assay type: functional, organism-based; outline: as §3
[19] = test system: Leishmania amazonensis; experiment: Induction of lipid body storage in promastigote forms of Leishmania amazonensis at IC90 after 24 hrs by nile red staining based fluorescence assay relative to control; assay type: functional
[20] = test system: Leishmania amazonensis; experiment: Induction of ultrastructural alteration in promastigote forms of Leishmania amazonensis assessed as formation of mitochondrial swelling at 6.2 uM after 72 hrs by transmission electron microscopic analysis; assay type: functional, organism-based; outline: as §3
[21] = test system: Leishmania amazonensis; experiment: Induction of ROS generation in promastigote forms of Leishmania amazonensis at IC50 to IC90 uM after 24 hrs in presence of NAC by H2DCFDA staining based spectrofluorometric analysis; assay type: functional, organism-based
[22] = Selectivity index, ratio of CC50 for mouse J774.G8 cells to IC50 for promastigote forms of Leishmania amazonensis MHOM/BR/75/Josefa; assay type: toxicity; settings: read-out: Ratio CC50/IC50

SMILES: O=C(NCCNc1nc(Cl)nc(Cl)n1)c1cc2c([nH]c3ccccc32)c(-c2ccc(F)cc2)n1
- IC50 [1]: > 100 µM

SMILES: COc1ccc(-c2nc(C(=O)NCc3ccccc3)cc3c2[nH]c2ccccc23)cc1
- IC50 [2]: 1 µM
- IC50 [3]: 2.6 µM

SMILES: COc1ccc(-c2nc(C(=O)NNc3nc(Cl)nc(Cl)n3)cc3c2[nH]c2ccccc23)cc1
- IC50 [1]: > 100 µM

SMILES: COc1ccc(-c2nc(C(=O)NCCNc3nc(Cl)nc(Cl)n3)cc3c2[nH]c2ccccc23)cc1
- IC50 [1]: 67.5 µM
- CC50 at 48 h [4]: 201 µM
- selectivity ratio [5]: 201
- selectivity ratio [6]: 3
- IC50 [7]: 1 µM

SMILES: CC(C)Nc1nc(NNC(=O)c2cc3c([nH]c4ccccc43)c(-c3ccccc3Cl)n2)nc(NC(C)C)n1
- IC50 [1]: > 100 µM

SMILES: O=C(NCCNc1nc(NCc2ccccc2)nc(NCc2ccccc2)n1)c1cc2c([nH]c3ccccc32)c(-c2ccccc2)n1
- IC50 [1]: > 100 µM

SMILES: NNc1nc(NN)nc(NCCNC(=O)c2cc3c([nH]c4ccccc43)c(-c3ccccc3)n2)n1
- IC50 [1]: > 100 µM

SMILES: CC(C)Nc1nc(NNC(=O)c2cc3c([nH]c4ccccc43)c(-c3ccccc3)n2)nc(NC(C)C)n1
- IC50 [1]: 39.7 µM
- CC50 at 48 h [4]: 103 µM
- selectivity ratio [5]: 3.16
- selectivity ratio [6]: 2.6
- IC50 [7]: 32.5 µM

SMILES: CC(C)Nc1nc(NNC(=O)c2cc3c([nH]c4ccccc43)c(-c3ccc(F)cc3)n2)nc(NC(C)C)n1
- IC50 [1]: 43.4 µM
- CC50 at 48 h [4]: 50 µM
- selectivity ratio [6]: 1.2

SMILES: CC(C)Nc1nc(NCCNC(=O)c2cc3c([nH]c4ccccc43)c(-c3ccccc3Cl)n2)nc(NC(C)C)n1
- IC50 [1]: > 100 µM

SMILES: O=C(NNc1nc(Cl)nc(Cl)n1)c1cc2c([nH]c3ccccc32)c(-c2ccccc2Cl)n1
- IC50 [1]: 34.1 µM
- CC50 at 48 h [4]: 22 µM
- selectivity ratio [6]: 0.6

SMILES: COc1ccc(-c2nc(C(=O)NNc3nc(NC(C)C)nc(NC(C)C)n3)cc3c2[nH]c2ccccc23)cc1
- IC50 [1]: > 100 µM

SMILES: COc1ccc(-c2nc(C(=O)NCCNc3nc(NC(C)C)nc(NC(C)C)n3)cc3c2[nH]c2ccccc23)cc1
- Activity [8]: 81.9%
- IC50 [1]: 6.2 µM
- Activity [9]: Active
- Activity [10]: Active
- Activity [11]: Active
- Activity [12]: Active
- CC50 at 48 h [4]: 146 µM
- Activity [13]: Active
- Activity [14]: 184.8%
- Activity [15]: 9%
- Activity [16]: Active
- selectivity ratio [5]: 121
- selectivity ratio [6]: 23.5
- Activity [17]: Active
- Activity [18]: Active
- Activity [19]: 428.6%
- Activity [20]: Active
- IC50 [7]: 1.2 µM
- Activity [21]: Active

SMILES: O=C(NCCCCCCNc1nc(Cl)nc(Cl)n1)c1cc2c([nH]c3ccccc32)c(-c2ccccc2)n1
- IC50 [1]: > 100 µM

SMILES: O=C(NNc1nc(Cl)nc(Cl)n1)c1cc2c([nH]c3ccccc32)c(-c2ccccc2)n1
- IC50 [1]: 43.3 µM
- CC50 at 48 h [4]: 94.5 µM
- selectivity ratio [5]: 85.9
- selectivity ratio [6]: 2.2
- IC50 [7]: 1.1 µM

SMILES: O=C(NCCNc1nc(Cl)nc(Cl)n1)c1cc2c([nH]c3ccccc32)c(-c2ccccc2Cl)n1
- IC50 [1]: 7.6 µM
- CC50 at 48 h [4]: 28.5 µM
- selectivity ratio [6]: 3.8

SMILES: CC(C)Nc1nc(NCCNC(=O)c2cc3c([nH]c4ccccc43)c(-c3cccc([N+](=O)[O-])c3)n2)nc(NC(C)C)n1
- IC50 [1]: 44.6 µM
- CC50 at 48 h [4]: 86.3 µM
- selectivity ratio [6]: 1.9

SMILES: CCCCCCCCCCCCCCCCOP(=O)([O-])OCC[N+](C)(C)C [MILTEFOSINE]
- IC50 [1]: 18.5 µM
- CC50 at 48 h [4]: 40.5 µM
- selectivity ratio [5]: 16.9
- selectivity ratio [6]: 2.2
- IC50 [7]: 2.4 µM

SMILES: O=C(NCCNc1nc(Cl)nc(Cl)n1)c1cc2c([nH]c3ccccc32)c(-c2cccc([N+](=O)[O-])c2)n1
- IC50 [1]: 5.1 µM
- CC50 at 48 h [4]: 83.1 µM
- selectivity ratio [5]: 75.5
- selectivity ratio [6]: 16.3
- IC50 [7]: 1.1 µM

SMILES: O=C(NCCNc1nc(Cl)nc(Cl)n1)c1cc2c([nH]c3ccccc32)c(-c2ccccc2)n1
- IC50 [1]: 30.9 µM
- CC50 at 48 h [4]: 135 µM
- selectivity ratio [5]: 70.8
- selectivity ratio [6]: 4.4
- IC50 [7]: 1.9 µM

SMILES: CC(C)Nc1nc(NCCNC(=O)c2cc3c([nH]c4ccccc43)c(-c3ccc(F)cc3)n2)nc(NC(C)C)n1
- IC50 [1]: > 100 µM

SMILES: CC(C)Nc1nc(NCCNC(=O)c2cc3c([nH]c4ccccc43)c(-c3ccccc3)n2)nc(NC(C)C)n1
- IC50 [1]: 7.5 µM
- CC50 at 48 h [4]: 98.1 µM
- selectivity ratio [5]: 2.8
- selectivity ratio [6]: 13.1
- IC50 [7]: 35 µM

SMILES: O=C(NNc1nc(Cl)nc(Cl)n1)c1cc2c([nH]c3ccccc32)c(-c2ccc(F)cc2)n1
- IC50 [1]: > 100 µM

SMILES: O=C(NCCNc1nc(NC2CCCCC2)nc(NC2CCCCC2)n1)c1cc2c([nH]c3ccccc32)c(-c2ccccc2)n1
- IC50 [1]: > 100 µM

SMILES: O=C(NCCNc1nc(N2CCOCC2)nc(N2CCOCC2)n1)c1cc2c([nH]c3ccccc32)c(-c2ccccc2)n1
- IC50 [1]: > 100 µM

SMILES: CCCCNC(=O)c1cc2c([nH]c3ccccc32)c(-c2ccc(OC)cc2)n1
- selectivity ratio [22]: 2080
- IC50 [3]: 0.25 µM

SMILES: CN1CCN(c2nc(NCCNC(=O)c3cc4c([nH]c5ccccc54)c(-c4ccccc4)n3)nc(N3CCN(C)CC3)n2)CC1
- IC50 [1]: > 100 µM
